The text below walks through data of ChEMBL document CHEMBL4396943, “The tetrahydroxanthone-dimer phomoxanthone A is a strong inducer of apoptosis in cisplatin-resistant solid cancer cells” (Bioorg Med Chem, 2019).

For assay [1], the system named is CAL-27. Put plainly: Antiproliferative activity against human CAL27 cells assessed as reduction in cell viability incubated for 72 hrs by MTT assay. As to conditions: CAL-27, 72 h. The assay is classed as functional, cell-based. In short, it runs like this: (§1)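 Cells seeded overnight in 96-well plates, then exposed to increasing concentrations (compound dissolved in DMSO, diluted in medium) for the stated time. MTT (5 mg/ml in PBS) added for 15 min, formazan dissolved in DMSO, absorbance read at 544 nm minus 690 nm background. IC50 = concentration giving 50% signal decrease. At least three independent experiments in triplicate.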
(In general: Formazan colour is commonly taken as a measure of viable cells.)

For assay [2], the system named is J82. Kind of assay: Antiproliferative activity against human cisplatin resistant J82 cells assessed as reduction in cell viability incubated for 72 hrs by MTT assay. As to conditions: J82, 72 h. The assay is classed as functional, cell-based. In short, it runs like this:
as §1

Assay [3] has as its system K562. Kind of assay: Antiproliferative activity against human K562 cells assessed as reduction in cell viability incubated for 72 hrs by MTT assay. As to conditions: K562, 72 h. It is filed as functional, cell-based. An outline of the steps:
as §1

Assay [4] deals with A2780. Put plainly: Potency index, ratio of cisplatin IC50 to compound IC50 for antiproliferative activity in human A2780 cells assessed as reduction in cell viability incubated for 72 hrs by MTT assay. It is filed as functional. In short, it runs like this: (§2)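 Cells seeded in 96-well plates overnight, exposed 72 h to increasing concentrations. MTT (5 mg/ml) added for 15 min, formazan dissolved in DMSO, absorbance read at 544 nm with 690 nm background subtracted. IC50 is the concentration reducing signal by 50%. Three independent experiments in triplicate. CisR sublines made by weekly intermittent cisplatin exposure for 24–30 weeks.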

Assay [5] has as its system MDA-MB-231. Put plainly: Potency index, ratio of cisplatin IC50 to compound IC50 for antiproliferative activity in human MDA-MB-231 cells assessed as reduction in cell viability incubated for 72 hrs by MTT assay. It is filed as functional. An outline of the steps:
as §2

The subject of assay [6] is KYSE-510. Put plainly: Potency index, ratio of cisplatin IC50 to compound IC50 for antiproliferative activity in cisplatin resistant human KYSE-510 cells assessed as reduction in cell viability incubated for 72 hrs by MTT assay. It is filed as functional. In short, it runs like this:
as §2

Assay [7] deals with A2780. Put plainly: Cell cycle arrest in human A2780 cells assessed as accumulation at G1 phase at 10 uM incubated for 24 hrs by propidium iodide staining based flow cytometry (reference value: 61.8%). The assay is classed as functional. In short, it runs like this:
(§3)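 After 24 h exposure, cells washed in ice-cold PBS. About 2 million cells fixed in cold 70% ethanol at −20 °C for at least 24 h. Stained with 0.1% Triton X-100, 200 µg/ml RNase A and 20 µg/ml propidium iodide in PBS, 15 min at 37 °C in the dark. DNA content read by flow cytometry with doublet discrimination. Medium as untreated control, paclitaxel as G2/M control. Three independent experiments.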
In general terms: A flow cytometer gives signals particle by particle.

The subject of assay [8] is A2780cisR. Kind of assay: Cell cycle arrest in human A2780cisR cells assessed as accumulation at G1 phase incubated for 24 hrs by propidium iodide staining based flow cytometry. The assay is classed as functional. An outline of the steps: as §3
The subject of assay [9] is J82. Kind of assay: Cell cycle arrest in human J82 cells assessed as accumulation at G1 phase at 5 uM incubated for 24 hrs by propidium iodide staining based flow cytometry (reference value: 69.6%). It is filed as functional. In short, it runs like this: as §3
Assay [10] deals with A2780. Kind of assay: Induction of apoptosis in human A2780 cells assessed as accumulation in subG1 phase incubated for 24 hrs by propidium iodide staining based flow cytometry. It is filed as functional, cell-based. An outline of the steps:
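Cells plated in 24-well plates (about 100,000/well) for one day, then treated 24 h. Where used, caspase inhibitor Q-VD-OPh (20 µM) was added 1 h before. Cells lysed in hypotonic buffer (0.1% sodium citrate, 0.1% Triton X-100, 100 µg/ml propidium iodide) overnight at 4 °C in the dark. Sub-G1 fraction read by flow cytometry. Medium control, cisplatin positive control.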

For assay [11], the system named is J82. Put plainly: Induction of apoptosis in human J82 cells assessed as depolarization of mitochondrial membrane potential incubated for 2 hrs by TMRE staining based flow cytometry. The assay is classed as functional, cell-based. In short, it runs like this: (§4)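 Cells seeded overnight; complete medium swapped for FBS-free medium just before treatment to avoid TMRE ester cleavage. Exposure to PXA for 1 h, 2 h or 24 h. TMRE staining 20 min, cells collected by trypsinisation, ΔΨm read by flow cytometry. Medium served as negative control, 20 µM CCCP as positive control. Mean ± SEM reported.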

The subject of assay [12] is A2780. Kind of assay: Induction of apoptosis in human A2780 cells assessed as depolarization of mitochondrial membrane potential at 1 uM incubated for 2 hrs by TMRE staining based flow cytometry. It is filed as functional. An outline of the steps: as §4
For assay [13], the system named is J82. Put plainly: Induction of apoptosis in human J82 cells assessed as mitochondrial membrane potential at 1 uM incubated for 2 hrs by hoechst 33342 staining based fluorescence microscopy. The assay is classed as functional, cell-based. In short, it runs like this:
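J82 cells treated 2 h with PXA, then labelled 20 min with TMRE plus Hoechst 33342. ΔΨm read by high-content fluorescence imaging. Untreated medium and 20 µM CCCP served as controls.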

Assay [14] has as its system A2780cisR. Put plainly: Induction of apoptosis in human A2780cisR cells assessed as increase in intracellular calcium level at 10 to 30 uM incubated for 30 mins in presence of 1 mM extracellular calcium by fluorimetry. The assay is classed as functional, cell-based. An outline of the steps:
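Cells seeded in 96-well plates overnight, washed twice with Krebs-HEPES buffer, loaded 1 h at 37 °C in the dark with Oregon Green BAPTA-1 AM (final 3 µM) and Pluronic F-127. Buffer replaced, PXA added, fluorescence at 544 nm recorded for 30 min, with or without 1 mM extracellular Ca2+. Three experiments, mean ± SEM.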
(A change in cytosolic calcium serves as a functional read-out for many receptors and channels.)

The test system of assay [15] is A2780cisR. Put plainly: Induction of apoptosis in human A2780cisR cells assessed as increase in caspase 3 cleavage at 5 uM incubated for 24 hrs by proteome profiler analysis. It is filed as functional, cell-based. In short, it runs like this:
(§5)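 A2780 and A2780CisR cells treated 24 h with 5 µM PXA; apoptosis-related proteins profiled with a human apoptosis antibody array following kit instructions.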

Assay [16] relates to A2780cisR. Kind of assay: Induction of apoptosis in human A2780cisR cells assessed as decrease in claspin expression at 5 uM incubated for 24 hrs by proteome profiler analysis. The assay is classed as functional, cell-based. In short, it runs like this:
as §5

Assay [17] has as its system A2780. Put plainly: Induction of apoptosis in human A2780 cells assessed as plasma membrane damage at 1 to 10 uM incubated for 24 hrs by propidium iodide staining based flow cytometry. The assay is classed as functional, cell-based. An outline of the steps:
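Cells exposed to PXA for 24 h, trypsinised, pelleted at 4 °C, stained with 100 µg/ml propidium iodide, diluted in sheath fluid and read by flow cytometry. Positive control was 0.2% Triton X-100 (20 min). Three experiments, mean ± SEM.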

Assay [18] deals with A2780cisR. Put plainly: Effect on ROS generation in human A2780cisR cells at 316 nM incubated for 18 hrs by H2DCFDA staining based flow cytometry. The assay is classed as functional, cell-based. An outline of the steps:
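Cells plated in 24-well plates (about 150,000/well) overnight, then exposed 18 h. Washed and moved to phenol red-free, serum-free RPMI-1640, then loaded with 10 µM H2DCF-DA for 30 min at 37 °C in the dark. One aliquot read directly, the other after 250 µM H2O2 for 1 h at 37 °C. DCF fluorescence read by flow cytometry. Three independent experiments.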

For assay [19], the system named is A2780cisR. Kind of assay: Induction of apoptosis in human A2780cisR cells assessed as nuclear condensation by measuring reduced size and increased intensity of nuclei at 10 uM incubated for 24 hrs by hoechst 33342 staining based fluorescence microscopy. The assay is classed as functional, cell-based.
Assay [20] has as its system A2780cisR. Put plainly: Induction of apoptosis in human A2780cisR cells assessed as depolarization of mitochondrial membrane potential at 1 uM by TMRE staining based flow cytometry. It is filed as functional, cell-based. To be noted: TDE = time-dependent effect. In short, it runs like this:
as §4

One may read the IC50 as the midpoint of a concentration-inhibition curve.

Calls of active or inactive are those of the source. The calls are words filed in the database; no cut-off is given here.

Regarding `CC(=O)OC[C@]12Oc3c(-c4ccc(O)c5c4O[C@@]4(COC(C)=O)C(=C(O)C[C@@H](C)[C@H]4OC(C)=O)C5=O)ccc(O)c3C(=O)C1=C(O)C[C@@H](C)[C@H]2OC(C)=O` [PHOMOXANTHONE A], the IC50 came to 5250 nM in assay [1]; 2040 nM in [2]; 1860 nM in assay [3]; 3340 nM in assay [11] (J82, 2 h). Besides, the results for the “Ratio IC50” value in assay [4], in assay [5] and in [6] were 7, 2 - 10 and 2 - 10, respectively. Also, the Activity is 78.9% in [7]; “Dose-dependent effect” in [8]; 68% in assay [9]; “Dose-dependent effect” in assay [10]; “Dose-dependent effect” in [11]; 50% in [12]. The Activity entry in assay [20] was “Tde”. Besides, the result in assay [13], in assay [17] and in assay [18] was inactive. Also, the result in assay [14], in assay [15], in assay [16] and in assay [19] was Active.
